Compound activity (PubChem BioAssay)
CSC inhib: cancer stem cell inhibition; cancer stem cell-like cells viability, luminescence; inhibition, % at 7.5 µM; 300,000 compounds, 1.1% hits; AID 2717; in the data active means inhibition above about 75%; inconclusive means no clear call, values can overlap the other calls; tested in HMLE shEcad cells
NLRP3 yeast inh: NALP3 inhibition in yeast; Yeast reconstituted NLRP3/ASC/caspase-1, beta-gal luminescence, 24 h; inhibition, % at 10 µM; 330,000 compounds, 0.39% hits;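 active means inhibition of 50% or more; inactive means inhibition below 50%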;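 further: plate controls were induced DMSO wells for no effect and uninduced yeast grown without galactose for full effect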
Mdm2-MdmX inh: inhibitors of human Mdm2/MdmX interaction | SaOS-2 split-luciferase Mdm2/MdmX complementation, luminescence | inhibition, % at 8 µM | 330,000 compounds, 3% hits | AID 485346;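 active means inhibition of at least 50% at 8 µM in the primary screen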
Target sequence (O15151 whole entry, looked up): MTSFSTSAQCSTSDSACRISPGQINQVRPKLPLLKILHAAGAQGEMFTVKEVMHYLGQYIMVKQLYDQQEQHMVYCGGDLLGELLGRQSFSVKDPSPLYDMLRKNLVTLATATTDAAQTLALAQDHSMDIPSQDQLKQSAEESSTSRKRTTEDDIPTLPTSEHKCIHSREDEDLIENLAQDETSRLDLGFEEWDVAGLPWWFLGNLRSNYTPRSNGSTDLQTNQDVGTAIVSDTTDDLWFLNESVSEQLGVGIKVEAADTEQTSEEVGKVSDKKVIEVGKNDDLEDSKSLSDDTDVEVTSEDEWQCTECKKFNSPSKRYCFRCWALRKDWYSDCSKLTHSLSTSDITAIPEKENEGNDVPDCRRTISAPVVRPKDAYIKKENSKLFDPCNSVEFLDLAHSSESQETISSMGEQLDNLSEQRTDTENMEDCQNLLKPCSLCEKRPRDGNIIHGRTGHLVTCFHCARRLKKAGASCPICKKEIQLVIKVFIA
Target sequence (Q00987 whole entry, looked up): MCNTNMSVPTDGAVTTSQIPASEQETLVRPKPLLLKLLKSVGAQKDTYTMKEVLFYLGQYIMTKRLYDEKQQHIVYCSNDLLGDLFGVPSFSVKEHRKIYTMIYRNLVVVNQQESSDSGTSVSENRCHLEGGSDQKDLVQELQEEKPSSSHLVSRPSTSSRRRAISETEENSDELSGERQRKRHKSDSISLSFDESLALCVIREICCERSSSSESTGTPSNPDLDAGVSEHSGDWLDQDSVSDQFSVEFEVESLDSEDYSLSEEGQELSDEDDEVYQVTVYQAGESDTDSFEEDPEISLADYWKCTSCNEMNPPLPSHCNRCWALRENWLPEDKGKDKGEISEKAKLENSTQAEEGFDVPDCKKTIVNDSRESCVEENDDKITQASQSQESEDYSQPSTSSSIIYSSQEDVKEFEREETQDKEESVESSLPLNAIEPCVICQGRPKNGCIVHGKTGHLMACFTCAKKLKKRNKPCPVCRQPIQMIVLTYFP
T cruzi repl: blocks replication of Trypanosoma cruzi; AID 1885; T. cruzi beta-gal in NIH3T3, luminescence, 90 h; inhibition, % (concentration not given with the values); 300,000 compounds, 1.4% hits;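 active means mean inhibition across valid replicates above about 55%, limit read from the data; inconclusive means mean below that limit but half or more replicates reach it; inactive means mean below it, under half of replicates reach it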;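 further: signal also drops with host cell toxicity which is not excluded here; 0% = plate median of DMSO wells and 100% = zero luminescence signal; higher percent means less beta-gal luminescence so fewer parasites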
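assay system = mouse NIH/3T3 fibroblasts infected with β-gal-expressing T. cruzi Tulahuen C4 | input = 5,000 NIH/3T3 host cells per well | buffer or medium = DMEM plus 2% FBS | timing = 3 h host attachment, then at least 90 h co-culture | measured by = GalScreen luminescence, 60 min | evaluation = luminescence reflecting intracellular parasite burden, expressed as percent inhibition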
Calb FLC: affects C. albicans growth with fluconazole | growth inhibition, % (no concentration beside the values) | C. albicans CaCi-2 (fluconazole-resistant clinical isolate) + fluconazole, Alamar Blue growth, 48 h | 300,000 compounds, 0.57% hits;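 active means growth inhibition above about 58% in most replicates, limit read from the data, passing the limit was not always enough; inconclusive means exactly half the replicates above a set limit; inactive means most replicates below a set limit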;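 further: all wells also contain fluconazole at 8 µg/ml as a sub-toxic cotreatment; 0% = median of DMSO wells and 100% = median of geldanamycin control wells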
Beta cell apopt: beta cell apoptosis inhibition. protection from apoptosis, % (concentration not given with the values). 300,000 compounds, 0.8% hits. INS-1E cytokine-induced death, ATP luminescence, 48 h; percent of positive-control rescue, neutral wells zero. AID 435005;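 active means Every replicate reaches about 75%, or at least half do and their mean reaches it too, limit read from the data; inconclusive means At least half of replicates reach the limit but their mean does not; inactive means Under half of replicates reach the limit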;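 further: 0% = cytokine-treated negative control wells and 100% = positive control rescue; higher means more ATP so stronger rescue from cytokine killing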
The depositor's hits bear a star; u = inconclusive; x = not tested or not shown. A selection: hits, their analogues and other compounds. The true share with any hit is near 5.3%.

SMILES	CSC inhib	NLRP3 yeast inh	Mdm2-MdmX inh	T cruzi repl	Calb FLC	Beta cell apopt
Cc1ccc(C2C3=C(CC(C)(C)CC3=O)NC3=C2C(=O)c2ccccc23)cc1 (configuration not stated)	-6.7	20.7	22.3	24.2	-5.4	-4.1
CCOC(=O)C1=C(CSc2nc(C)cc(C)c2C#N)OC(N)=C(C#N)C1c1cccs1 (configuration not stated)	13.1	17.6	8.1	x	x	x
Cc1cc(C)c(S(=O)(=O)N2CCC(C(N)=O)CC2)cc1C	-2.4	9.0	37.8	-5.4	-3.4	2.1
Cc1cc(F)ccc1N1CCC(N2CCN(CCC(C)C)C(CCO)C2)CC1 (configuration not stated)	65.6	21.7	28.1	15.1	-33.7	8.9
O=C1CC(NS(=O)(=O)c2ccc([N+](=O)[O-])cc2)CN1c1cccc(F)c1 (configuration not stated)	-19.5	29.7	20.4	64.8*	-13.3	x
Cc1ccc2[nH]c(C)c(/C=N/Nc3nc4ccccc4s3)c2c1	-15.0	14.5	36.6	61.2*	1.3	1.9
Cc1ccccc1C(=O)Nc1cccc(C(=O)N/N=C/c2cc(Cl)cc([N+](=O)[O-])c2O)c1	49.1	20.4	26.0	40.1	4.2	101.1*
O=[N+]([O-])c1cc(CN2CCN(c3cccc(C(F)(F)F)c3)CC2)c2cccnc2c1O	5.2	4.9	24.3	75.6*	2.1	70.5
Cc1cc(C)n(Cc2n[nH]c(=S)n2Cc2ccccc2)n1	-3.4	14.2	-4.5	-1.7	-0.8	-1.5
CCCn1c(COc2ccccc2OC)nc2ccccc21	5.6	31.6	-25.3	-2.3	4.6	x
C/C(=N\Nc1nc2ccccc2[nH]1)c1ccc2c(c1)OCCO2	6.3	18.2	-3.0	56.7*	11.2	19.0
CCC1C(c2ccccc2)N(C)C(c2ccccc2)CC1(O)c1ccccc1 (configuration not stated)	35.7	-24.1	1.1	59.5*	0.7	-0.8
O=C1N=C(N2CCOCC2)S/C1=C/c1ccc(-c2ccc(F)cc2)o1	-21.6	31.6	37.9	32.0	10.3	4.4
COc1ccccc1N1CCN(C2CCCN(C(=O)C3=NN(C)C(=O)CC3)C2)CC1 (configuration not stated)	2.3	6.5	-3.1	4.0	-6.1	4.0
CCN(CC)CCN(C(=O)CN1C(=O)c2ccccc2C1=O)c1nc2cc3c(cc2s1)OCO3	3.7	11.8	-1.0	57.4*	4.9	-0.8
O=C(c1ccccc1)c1c2c(cc3sc4ccccc4[n+]13)-c1cccc3cccc-2c13	63.7	x	x	x	x	98.4*
CCOCCCNC(=O)C1CC(=O)N(CCc2ccc(C)cc2)C1 (configuration not stated)	2.0	4.2	10.3	3.1	16.8	0.0
NS(=O)(=O)c1ccc(N/N=C/c2cn(-c3ccccc3)nc2-c2cccs2)cc1	81.5*	22.0	6.7	5.9	20.9	1.6
CCOc1ccccc1C(=O)Nc1cccc2ccccc12	21.0	32.2	18.1	4.4	4.0	x
COCCCNCCOc1ccc(C(C)(C)c2ccccc2)cc1	38.0	23.3	30.5	60.8*	-15.2	-1.3
Cc1cc(C(=O)NNC(=S)NC(C)c2ccccc2)c2ccccc2n1 (configuration not stated)	7.3	17.4	-14.6	2.2	104.1*	4.4
Cc1cc(C)nc(NC(=O)c2ccc3c(c2)OCO3)c1	0.5	18.8	-4.5	-8.5	-2.6	x
CCN1CCN(S(=O)(=O)c2ccc(Cl)c(C(=O)Nc3nnc(CC(C)C)s3)c2)CC1	4.9	-7.5	9.3	-6.6	-29.3	-3.5
Cc1ccc(NC2CCCN(C(=O)CCc3ccncc3)C2)cc1C (configuration not stated)	4.4	16.4	29.6	62.7*	22.5	-2.4
O=C(Nc1cccc(S(=O)(=O)c2cccc(NC(=O)c3ccco3)c2)c1)c1ccco1	14.5	-15.4	-1.5	55.0*	-5.1	14.9
SMILES	CSC inhib	NLRP3 yeast inh	Mdm2-MdmX inh	T cruzi repl	Calb FLC	Beta cell apopt
Nc1ccc(S(=O)(=O)NCc2ccccn2)cc1	1.0	22.2	5.5	-10.0	-4.8	-4.9
CCOC(=O)c1cnc(-n2nc(C)cc2C)nc1Nc1ccc(OC)cc1	-4.3	15.3	-27.5	46.8	u	3.9
N#CC1=C(N)Oc2cc(N)ccc2C1c1ccc(F)cc1 (configuration not stated)	30.4	8.5	28.6	-13.2	-11.1	-2.6
CC(=O)C(Cc1ccccc1)NC(=O)COc1ccc2c(c1)OCO2 (configuration not stated)	5.9	16.0	9.3	x	x	-12.9
COc1cc(/C=C/C(=O)c2ccc(NS(=O)(=O)c3ccc(C)cc3)cc2)cc(OC)c1O	80.0*	x	x	-19.3	0.8	-18.6
CC(NS(=O)(=O)c1ccc(CCC(=O)N2CCN(C)CC2)cc1)c1ccccc1 (configuration not stated)	5.1	6.6	3.0	72.0*	-0.8	x
Cc1cc(N2CCN(S(=O)(=O)c3ccc(Cl)cc3)CC2)c2ccccc2n1	40.0	18.3	36.0	3.0	1.3	81.5*
Cc1c(Cl)ccc2c(C(=O)NCCCn3nccc3C)cc(-c3ccccn3)nc12	-3.1	9.5	-4.7	16.9	6.6	29.1
CC1=Nc2ccccc2/C1=C/c1nc(-c2ccc(C)s2)oc1O	1.2	12.4	11.6	-5.4	-5.1	-3.9
Cc1c(C(=O)Nc2ccc(-c3nnc4n3CCCCC4)cc2)oc2ccc(Br)cc12	-3.1	1.7	37.8	60.8*	0.4	15.5
COc1ccc(S(=O)(=O)CCC(=O)Nc2c(C)n(C)n(-c3ccccc3)c2=O)cc1	3.5	13.9	48.8	x	x	-3.6
CSc1ncccc1C(=O)Nc1ccc(S(=O)(=O)Nc2nccs2)cc1	5.2	2.8	4.5	-12.8	-4.8	1.2
Cc1ccc(C(=O)OC(C)C(=O)NC2CCCCC2C)s1 (configuration not stated)	x	27.9	-7.6	x	x	-2.6
Cc1ccc([N+](=O)[O-])cc1NC(=O)C1CCCC1	-6.3	11.9	-4.6	-8.4	96.2*	x
CCCC1C(c2ccco2)NC(c2ccco2)CC1(C)O (configuration not stated)	2.4	7.1	11.7	7.9	88.7*	-1.4
Cc1ccc(C(CCNC(C)c2cccs2)c2ccco2)cc1 (configuration not stated)	11.1	31.4	21.8	2.2	6.5	3.4
COc1cccc(CNC(=O)c2ccc(CS(=O)(=O)Cc3ccccc3C)o2)c1	-9.5	6.6	6.7	7.9	-2.1	0.9
O=[N+]([O-])c1cn(-c2nc(-c3ccco3)cc(C(F)(F)F)n2)cn1	-6.2	9.7	23.7	64.6*	-8.4	-1.7
CCOC(=O)C1CCN(C(=O)Cc2ccc(C)cc2)CC1	1.0	20.7	8.3	-3.3	1.3	0.7
COc1ccc(S(=O)(=O)NCc2ccco2)cc1C(=O)N1CCCCC1	-1.6	8.1	1.7	2.0	-5.2	-7.7
Cc1nnc(SCc2cc(=O)oc3ccc4ccccc4c23)n1Cc1ccccc1	-0.9	8.1	5.6	3.1	-1.8	-3.0
CC(=O)c1ccc(S(=O)(=O)NC2CC(=O)N(c3cccc(F)c3)C2)cc1 (configuration not stated)	-6.3	-3.1	1.3	-8.1	3.7	3.1
NC1=NC[C@H](Cc2ccc(O)cc2)N1CCc1cc(C(F)(F)F)cc(C(F)(F)F)c1	-26.9	8.1	-9.3	6.6	-24.0	7.8
Cc1ccc(Nc2nc(N)c([N+](=O)[O-])c(N3CCC(C)CC3)n2)cc1C	85.5*	14.4	-2.0	20.0	71.6	2.6
CC1CCN(c2nc(-c3cccnc3)nc3scc(-c4ccccc4)c23)CC1	94.7*	4.4	17.0	30.5	4.2	9.1
